From ChEMBL document CHEMBL4270599, “Synthesis of a 3'-C-ethynyl-β-d-ribofuranose purine nucleoside library: Discovery of C7-deazapurine analogs as potent antiproliferative nucleosides” (Eur J Med Chem, 2018)
pIC50: −log10 of the molar value.

Legend:
[1] = tested on: ACHN; assay: Growth inhibition of human ACHN cells assessed as cell growth at 10^-7 M incubated for 48 hrs by sulforhodamine B assay relative to control; assay type: functional; settings: read-out: Activity
[2] = tested on: HCT-116; assay: Cytotoxicity against human HCT116 cells after 48 hrs by SRB assay; assay type: functional; settings: HCT-116, 48 h
[3] = tested on: SK-MEL-28; assay: Growth inhibition of human SK-MEL-28 cells assessed as cell growth at 10^-8 M incubated for 48 hrs by sulforhodamine B assay relative to control; assay type: functional; settings: SK-MEL-28, 48 h, read-out: Activity
[4] = tested on: NCI-H226; assay: Growth inhibition of human NCI-H226 cells assessed as cell growth at 10^-7 M incubated for 48 hrs by sulforhodamine B assay relative to control; assay type: functional; settings: NCI-H226, 48 h, read-out: Activity
[5] = tested on: MDA-MB-231; assay: Growth inhibition of human MDA-MB-231 cells assessed as cell growth at 10^-5 M incubated for 48 hrs by sulforhodamine B assay relative to control; assay type: functional; settings: MDA-MB-231, 48 h, read-out: Activity
[6] = tested on: HCC 2998; assay: Growth inhibition of human HCC2998 cells assessed as cell growth at 10^-6 M incubated for 48 hrs by sulforhodamine B assay relative to control; assay type: functional; settings: HCC 2998, 48 h, read-out: Activity
[7] = tested on: OVCAR-4; assay: Growth inhibition of human OVCAR4 cells assessed as cell growth at 10^-4 M incubated for 48 hrs by sulforhodamine B assay relative to control; assay type: functional; settings: OVCAR-4, 48 h, read-out: Activity
[8] = tested on: SR; assay: Cytotoxicity against human SR cells after 48 hrs by SRB assay; assay type: functional
[9] = tested on: EKVX; assay: Growth inhibition of human EKVX cells assessed as cell growth at 10^-7 M incubated for 48 hrs by sulforhodamine B assay relative to control; assay type: functional; settings: read-out: Activity
[10] = tested on: PC-3; assay: Growth inhibition of human PC3 cells assessed as cell growth at 10^-7 M incubated for 48 hrs by sulforhodamine B assay relative to control; assay type: functional; settings: PC-3, 48 h, read-out: Activity
[11] = tested on: LOX IMVI; assay: Cytotoxicity against human LOXIMVI cells after 48 hrs by SRB assay; assay type: functional
[12] = tested on: PC-3; assay: Growth inhibition of human PC3 cells assessed as cell growth at 10^-6 M incubated for 48 hrs by sulforhodamine B assay relative to control; assay type: functional; settings: PC-3, 48 h, read-out: Activity
[13] = tested on: HOP-92; assay: Growth inhibition of human HOP92 cells assessed as cell growth at 10^-8 M incubated for 48 hrs by sulforhodamine B assay relative to control; assay type: functional; settings: HOP-92, 48 h, read-out: Activity
[14] = tested on: OVCAR-4; assay: Growth inhibition of human OVCAR4 cells assessed as cell growth at 10^-8 M incubated for 48 hrs by sulforhodamine B assay relative to control; assay type: functional; settings: OVCAR-4, 48 h, read-out: Activity
[15] = tested on: NCI-H226; assay: Growth inhibition of human NCI-H226 cells assessed as cell growth at 10^-8 M incubated for 48 hrs by sulforhodamine B assay relative to control; assay type: functional; settings: NCI-H226, 48 h, read-out: Activity
[16] = tested on: DU-145; assay: Cytotoxicity against human DU145 cells after 48 hrs by SRB assay; assay type: functional; settings: DU-145, 48 h
[17] = tested on: CCRF-CEM; assay: Growth inhibition of human CCRF-CEM cells assessed as cell growth at 10^-7 M incubated for 48 hrs by sulforhodamine B assay relative to control; assay type: functional; settings: read-out: Activity
[18] = tested on: BT-549; assay: Growth inhibition of human BT549 cells assessed as cell growth at 10^-8 M incubated for 48 hrs by sulforhodamine B assay relative to control; assay type: functional; settings: BT-549, 48 h, read-out: Activity
[19] = tested on: KM12; assay: Growth inhibition of human KM12 cells assessed as cell growth at 10^-8 M incubated for 48 hrs by sulforhodamine B assay relative to control; assay type: functional; settings: KM12, 48 h, read-out: Activity
[20] = tested on: MDA-MB-468; assay: Growth inhibition of human MDA-MB-468 cells assessed as cell growth at 10^-8 M incubated for 48 hrs by sulforhodamine B assay relative to control; assay type: functional; settings: MDA-MB-468, 48 h, read-out: Activity
[21] = tested on: L1210; assay: Antiproliferative activity against mouse L1210 cells after 48 hrs by Coulter counter method; assay type: functional, cell-based; settings: L1210, 48 h
Summary of the method: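 Cell count assay in 96-well microtiter plates; (5–7.5) × 10⁴ tumor cells per well plus test compound. Cells proliferated at 37 °C in humidified CO₂-controlled atmosphere, 48 h for murine leukemia L1210, 72 h for human lymphocytic CEM and cervix carcinoma HeLa. Counted by Coulter counter; IC₅₀ is the concentration that inhibits proliferation by 50%.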

[22] = tested on: K562; assay: Growth inhibition of human K562 cells assessed as cell growth at 10^-8 M incubated for 48 hrs by sulforhodamine B assay relative to control; assay type: functional; settings: K562, 48 h, read-out: Activity
[23] = tested on: UACC-62; assay: Growth inhibition of human UACC62 cells assessed as cell growth at 10^-6 M incubated for 48 hrs by sulforhodamine B assay relative to control; assay type: functional; settings: UACC-62, 48 h, read-out: Activity
[24] = tested on: MOLT-4; assay: Growth inhibition of human MOLT4 cells assessed as cell growth at 10^-8 M incubated for 48 hrs by sulforhodamine B assay relative to control; assay type: functional; settings: MOLT-4, 48 h, read-out: Activity
[25] = tested on: MDA-MB-231; assay: Growth inhibition of human MDA-MB-231 cells assessed as cell growth at 10^-7 M incubated for 48 hrs by sulforhodamine B assay relative to control; assay type: functional; settings: MDA-MB-231, 48 h, read-out: Activity
[26] = tested on: SF-268; assay: Growth inhibition of human SF268 cells assessed as cell growth at 10^-8 M incubated for 48 hrs by sulforhodamine B assay relative to control; assay type: functional; settings: SF-268, 48 h, read-out: Activity
[27] = tested on: NCI/ADR-RES; assay: Cytotoxicity against human NCI-ADR-RES cells after 48 hrs by SRB assay; assay type: functional
[28] = tested on: SNB-19; assay: Growth inhibition of human SNB19 cells assessed as cell growth at 10^-6 M incubated for 48 hrs by sulforhodamine B assay relative to control; assay type: functional; settings: SNB-19, 48 h, read-out: Activity
[29] = tested on: NCI-H460; assay: Growth inhibition of human NCI-H460 cells assessed as cell growth at 10^-7 M incubated for 48 hrs by sulforhodamine B assay relative to control; assay type: functional; settings: NCI-H460, 48 h, read-out: Activity
[30] = tested on: HCT-116; assay: Growth inhibition of human HCT116 cells assessed as cell growth at 10^-8 M incubated for 48 hrs by sulforhodamine B assay relative to control; assay type: functional; settings: HCT-116, 48 h, read-out: Activity
[31] = tested on: EKVX; assay: Growth inhibition of human EKVX cells assessed as cell growth at 10^-8 M incubated for 48 hrs by sulforhodamine B assay relative to control; assay type: functional; settings: read-out: Activity
[32] = tested on: NCI/ADR-RES; assay: Growth inhibition of human NCI/ADR-RES cells assessed as cell growth at 10^-8 M incubated for 48 hrs by sulforhodamine B assay relative to control; assay type: functional; settings: read-out: Activity
[33] = read-out: pLC50 (the source's name) (converted)
[34] = read-out: LC50 (the source's name)

For `C#C[C@@]1(O)[C@@H](CO)O[C@@H](n2cc(I)c3c(N)ncnc32)[C@@H]1O`, the growth at 0.1 µM [1] was 72%, the GI50 ([2]; read-out: GI50) was 34.4 to 54.7 nM and the TGI ([2]; read-out: TGI) was greater than 100000 nM. The CC50 [2, 33] was greater than 100000 nM, the TGI ([2]; read-out: pTGI (converted)) was greater than 100000 nM and the growth at 0.01 µM [3] was 88 to 97%. It also gave a growth at 0.1 µM [4] of 75 to 95%, a growth at 10 µM [5] of 10 to 12% and a growth at 1 µM [6] of 11 to 16%. For the same compound, the growth at 100 µM [7] was 9 to 14%, the GI50 ([8]; read-out: GI50) was 182 to 378 nM and the CC50 [8, 34] was greater than 100000 nM. It also gave a TGI ([8]; read-out: TGI) of 8150 to 100000 nM, a growth at 0.1 µM [9] of 69 to 75% and a growth at 0.1 µM [10] of 43 to 48%. The GI50 ([11]; read-out: GI50) was 39.7 to 81.2 nM, the CC50 [11, 34] was greater than 100000 nM and the TGI ([11]; read-out: TGI) was 241 to 1220 nM. For the same compound, the growth at 1 µM [12] was 13 to 14%, the growth at 0.01 µM [13] was 58 to 74% and the growth at 0.01 µM [14] was 90 to 104%. It also gave a growth at 0.01 µM [15] of 84 to 97%, a GI50 ([16]; read-out: GI50) of 98.3 to 164 nM and a TGI ([16]; read-out: TGI) greater than 100000 nM. For the same compound, the CC50 [16, 33] was greater than 100000 nM, the TGI ([16]; read-out: pTGI (converted)) was greater than 100000 nM and the growth at 0.1 µM [17] was 72 to 74%. For the same compound, the growth at 0.01 µM [18] was 86 to 96%, the growth at 0.01 µM [19] was 94 to 97% and the growth at 0.01 µM [20] was 81 to 93%. It also gave a pIC50 [21] of 7.25, a growth at 0.01 µM [22] of 95 to 102% and a growth at 1 µM [23] of 40 to 43%. The growth at 0.01 µM [24] was 75 to 83%, the growth at 0.1 µM [25] was 60% and the growth at 0.01 µM [26] was 92%. For the same compound, the GI50 ([27]; read-out: GI50) was 63.7 to 83.9 nM, the TGI ([27]; read-out: TGI) was 4190 to 14900 nM and the CC50 [27, 33] was greater than 100000 nM. The growth at 1 µM [28] was 8 to 26%, the growth at 0.1 µM [29] was 37 to 56% and the growth at 0.01 µM [30] was 83 to 95%. It also gave a growth at 0.01 µM [31] of 79 to 90% and a growth at 0.01 µM [32] of 86 to 88%.
